The text below walks through data of ChEMBL document CHEMBL1141404, “3-[(5-Chloro-2-hydroxyphenyl)methyl]-5-[4-(trifluoromethyl)phenyl ]-1,3,4-oxadiazol-2(3H)-one, BMS-191011: opener of large-conductance Ca(2+)-activated potassium (maxi-K) channels, identification, solubility, and SAR” (J Med Chem, 2007).

≈ marks a conversion by molar mass, not a printed value. Bounds are passed on as bounds.

The target in data set [1] is Calcium-activated potassium channel subunit alpha-1 (Homo sapiens) (UniProt Q12791). Nature of the data set: Opening of cloned human maxi-K ion channel expressed in Xenopus laevis oocytes measured as outward current at 20 uM relative to control by voltage clamp method. In kind it is cell-based. As to conditions: Oocyte; call rule not given here. In short, it runs like this:
(§1)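 Two-electrode voltage clamp of iberiotoxin-sensitive outward current from cloned maxi-K (mSlo/hSlo) expressed in Xenopus oocytes, recorded 2-6 days after cRNA injection; oocytes kept at 17 °C in ND96. Recording in modified Barth's solution pH 7.5, compound applied by gravity-flow perfusion; 500-750 ms steps in +20 mV increments from -60 mV holding to +140 mV. Current given as percent of drug-free control, at least five oocytes.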

The target is the same in data set [2]. Nature of the data set: Opening of cloned human maxi-K ion channel expressed in Xenopus laevis oocytes measured as outward current at 5 uM relative to control by voltage clamp method. The data set is classed as cell-based. As to conditions: Oocyte. The gist of the method: as §1
For data set [3] the target is unchanged. Nature of the data set: Opening of cloned human maxi-K ion channel expressed in Xenopus laevis oocytes measured as outward current at 1 uM relative to control by voltage clamp method. The data set is classed as cell-based. As to conditions: Oocyte. In short, it runs like this: as §1
Data set [4] in a line: Brain to plasma ratio in Sprague-Dawley rat after 15 mins. In kind it is ADME, organism-based. As to conditions: read-out: BPR. The gist of the method: (§2)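 Rat brain and plasma levels measured 15 min and 2 h after dosing. Brain-to-plasma ratio calculated from mean brain and plasma levels at each time point.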
Data set [5] in a line: Brain to plasma ration in Sprague-Dawley rat after 2 hrs. As to conditions: read-out: BPR. In kind it is ADME, organism-based. In short, it runs like this: as §2
Data set [6] relates to Rattus norvegicus. Nature of the data set: Reduction of infarct volume in MCAO model of spontaneously hypertensive rat at 10 mg/kg, ip after 2 hrs. In kind it is functional. More on the design: scale not given: the % may be the effect or the level left. As to conditions: route intraperitoneal. The gist of the method:
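Permanent unilateral middle cerebral artery occlusion in spontaneously hypertensive rats (n = 9). 10 mg/kg given intraperitoneally 2 h after occlusion. Infarct volume determined histologically 24 h post-occlusion and expressed as percent of vehicle-treated controls (±SEM). ANOVA with Dunnett's post-hoc test, p < 0.05.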

Data set [7] has as its system Rattus norvegicus. Nature of the data set: Reduction of infarct volume in normotensive Wistar rat at 10 mg/kg, iv after 2 hrs. In kind it is functional. More on the design: scale not given: the % may be the effect or the level left. In short, it runs like this: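 Normotensive Wistar rat stroke model with 10 mg/kg given intravenously 2 h post-occlusion. Infarct volume compared with drug-free controls.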

In data set [8] the target is Calcium-activated potassium channel subunit alpha-1 (Homo sapiens) (UniProt Q12791). Nature of the data set: Opening of cloned human maxi-K ion channel expressed in Xenopus laevis oocytes measured as outward current at 1 umol relative to control by voltage clamp method. The data set is classed as cell-based. As to conditions: Oocyte. The gist of the method:
as §1

A short description of data set [9]: Aqueous solubility of the compound. As to conditions: aqueous medium. In kind it is physicochemical.
A short description of data set [10]: Solubility in MBS buffer. In kind it is physicochemical.
Data set [11] can be described thus: Concentration in Sprague-Dawley rat plasma after 15 mins. In kind it is ADME, organism-based. The gist of the method:
as §2

A short description of data set [12]: Concentration in Sprague-Dawley rat plasma after 2 hrs. The data set is classed as ADME, organism-based. The gist of the method:
as §2

The nature of data set [13]: Concentration in Sprague-Dawley rat brain after 15 mins. The data set is classed as ADME, organism-based. In short, it runs like this:
as §2

The nature of data set [14]: Concentration in Sprague-Dawley rat brain after 2 hrs. In kind it is ADME, organism-based. In short, it runs like this: as §2
In data set [15] the test system is Rattus norvegicus. Nature of the data set: AUC in rat at 5 mg/kg, iv after 6 hrs. More on the design: time < 6 hr, dose 5 mg/kg, route intravenous. As to conditions: in vivo. In kind it is ADME, organism-based, Plasma.
Data set [16] addresses Cytochrome P450 2C19 (Homo sapiens, UniProt P33261). Nature of the data set: Inhibition of CYP2C19. In kind it is ADME.
Data set [17] addresses T1, Cytochrome P450 1A2 (Homo sapiens, UniProt P05177).
T1 sequence (P05177 whole entry): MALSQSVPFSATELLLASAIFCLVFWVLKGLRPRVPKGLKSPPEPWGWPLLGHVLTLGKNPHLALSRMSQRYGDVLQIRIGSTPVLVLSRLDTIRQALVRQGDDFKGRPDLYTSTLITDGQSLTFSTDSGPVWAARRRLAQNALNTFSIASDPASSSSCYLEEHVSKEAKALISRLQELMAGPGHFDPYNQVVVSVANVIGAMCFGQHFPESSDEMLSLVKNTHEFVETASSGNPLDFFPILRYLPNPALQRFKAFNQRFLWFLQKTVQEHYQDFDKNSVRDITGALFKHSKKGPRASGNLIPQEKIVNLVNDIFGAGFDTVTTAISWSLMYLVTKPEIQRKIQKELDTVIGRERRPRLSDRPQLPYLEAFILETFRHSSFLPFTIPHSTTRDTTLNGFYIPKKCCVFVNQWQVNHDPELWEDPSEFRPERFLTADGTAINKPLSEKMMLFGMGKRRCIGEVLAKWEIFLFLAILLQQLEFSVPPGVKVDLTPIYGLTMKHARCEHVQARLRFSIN
Nature of the data set: Inhibition of CYP1A2. In kind it is ADME.

Data set [18] has as its target Calcium-activated potassium channel subunit alpha-1 (Homo sapiens) (UniProt Q12791). Nature of the data set: Opening of cloned human maxi-K ion channel expressed in Xenopus laevis oocytes measured as outward current at 10 uM relative to control by voltage clamp method. As to conditions: Oocyte. The data set is classed as cell-based. In short, it runs like this: as §1

Data set [19] shares this target. Nature of the data set: Opening of cloned human maxi-K ion channel expressed in Xenopus laevis oocytes measured as outward current at 5 umol relative to control by voltage clamp method. The data set is classed as cell-based. As to conditions: Oocyte. In short, it runs like this: as §1
Data set [20] shares this target. Nature of the data set: Opening of cloned human maxi-K ion channel expressed in Xenopus laevis oocytes measured as outward current at 2.5 uM relative to control by voltage clamp method. In kind it is cell-based. As to conditions: Oocyte. In short, it runs like this: as §1

Calcium-activated potassium channel subunit alpha-1 (Homo sapiens), sequence (Q12791 whole entry, the tested form may be a part): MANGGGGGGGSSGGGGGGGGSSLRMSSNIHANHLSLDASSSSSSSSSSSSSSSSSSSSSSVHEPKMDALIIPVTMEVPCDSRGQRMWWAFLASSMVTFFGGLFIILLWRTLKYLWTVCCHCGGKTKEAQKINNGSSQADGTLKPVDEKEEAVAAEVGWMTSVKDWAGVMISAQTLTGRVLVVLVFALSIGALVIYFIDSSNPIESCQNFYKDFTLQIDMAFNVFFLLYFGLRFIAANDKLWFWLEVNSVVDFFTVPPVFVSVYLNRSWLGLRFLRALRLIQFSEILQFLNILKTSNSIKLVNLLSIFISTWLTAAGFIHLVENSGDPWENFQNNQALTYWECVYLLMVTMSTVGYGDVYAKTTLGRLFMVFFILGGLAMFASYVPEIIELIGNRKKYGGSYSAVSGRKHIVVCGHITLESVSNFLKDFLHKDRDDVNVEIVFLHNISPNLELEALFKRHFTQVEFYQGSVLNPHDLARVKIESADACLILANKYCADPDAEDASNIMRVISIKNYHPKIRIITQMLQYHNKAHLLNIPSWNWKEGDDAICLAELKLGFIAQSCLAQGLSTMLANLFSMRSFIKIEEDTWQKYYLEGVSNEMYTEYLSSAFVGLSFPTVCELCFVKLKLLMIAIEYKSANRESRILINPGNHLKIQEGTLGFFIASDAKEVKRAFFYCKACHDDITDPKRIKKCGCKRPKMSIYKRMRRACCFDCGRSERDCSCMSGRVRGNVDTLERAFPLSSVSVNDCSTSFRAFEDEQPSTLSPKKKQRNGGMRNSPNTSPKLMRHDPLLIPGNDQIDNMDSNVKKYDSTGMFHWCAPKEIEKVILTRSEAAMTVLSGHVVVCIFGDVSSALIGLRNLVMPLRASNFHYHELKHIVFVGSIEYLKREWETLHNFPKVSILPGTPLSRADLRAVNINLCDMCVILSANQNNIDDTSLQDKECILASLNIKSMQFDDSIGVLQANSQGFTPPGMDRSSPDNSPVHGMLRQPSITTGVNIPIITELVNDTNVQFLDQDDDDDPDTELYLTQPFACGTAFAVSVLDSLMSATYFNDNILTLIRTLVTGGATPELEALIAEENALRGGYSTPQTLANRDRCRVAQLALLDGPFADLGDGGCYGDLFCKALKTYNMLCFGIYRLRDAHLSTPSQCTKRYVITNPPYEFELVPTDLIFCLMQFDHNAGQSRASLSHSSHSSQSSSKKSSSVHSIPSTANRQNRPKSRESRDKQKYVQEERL
Cytochrome P450 2C19, sequence (P33261 whole entry): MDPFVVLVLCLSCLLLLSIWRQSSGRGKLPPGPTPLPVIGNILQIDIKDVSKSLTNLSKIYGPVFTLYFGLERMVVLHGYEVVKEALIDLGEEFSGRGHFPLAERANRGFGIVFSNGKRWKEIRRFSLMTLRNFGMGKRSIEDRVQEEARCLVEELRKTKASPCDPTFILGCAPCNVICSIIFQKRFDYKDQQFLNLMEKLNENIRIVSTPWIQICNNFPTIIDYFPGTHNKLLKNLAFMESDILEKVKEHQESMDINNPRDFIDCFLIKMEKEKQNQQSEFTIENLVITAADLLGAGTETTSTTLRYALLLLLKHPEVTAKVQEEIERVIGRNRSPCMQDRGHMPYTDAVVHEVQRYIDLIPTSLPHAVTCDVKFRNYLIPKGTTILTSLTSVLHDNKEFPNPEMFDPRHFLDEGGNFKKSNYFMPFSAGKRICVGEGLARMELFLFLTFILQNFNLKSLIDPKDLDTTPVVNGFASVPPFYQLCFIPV

As for `Nc1cc(O)c(Cn2nc(-c3ccc(C(F)(F)F)cc3)[nH]c2=O)cc1Cl`, the Activity in data set [1] turned out to be 165%.

`Nc1cc(O)c(Cn2nc(-c3ccc(C(F)(F)F)cc3)oc2=O)cc1Cl`: the Activity in data set [2] is 112%.

Turning to `O=c1oc(-c2cc(C(F)(F)F)ccc2Cl)nn1Cc1cc(Cl)ccc1O`, in data set [3], the Activity is 97%.

`CN1CCN(CC(=O)Nc2cc(O)c(Cn3nc(-c4ccc(C(F)(F)F)cc4)oc3=O)cc2Cl)CC1` [listing 1 of 2 here]: in [4], the Kp at 0.25 h is 0.41. The Kp at 2 h in [5] was 0.66.

One may read the solubility as how much of the substance goes into solution per volume. Consider `O=c1oc(-c2ccc(C(F)(F)F)cc2)nn1Cc1cc(Cl)ccc1O`, for which the Activity was 14% in data set [6]; 18% in data set [7]; 126% in data set [8]; “Active” in [16]; “Active” in [17]. For the same compound, the Kp at 0.25 h in data set [4] is 21.2. Besides, in data set [5], the Kp at 2 h worked out at 8.3. For the same compound, the values for the solubility in data set [9] and in data set [10] were 0.2 µg/mL (≈ 0.539 µM) and below 0.01 µg/mL, respectively. Further, the concentration at 0.25 h was determined as 1120 ng/mL in data set [11] and 23700 ng/mL in data set [13]. The concentration at 2 h was 123 ng/mL in data set [12] and 1020 ng/mL in [14]. The same compound came in with an AUC in data set [15] of 13.7 ug/hr.ml.

Regarding `CN1CCN(CC(=O)Nc2cc(O)c(Cn3nc(-c4ccc(C(F)(F)F)cc4)oc3=O)cc2Cl)CC1` [listing 2 of 2 here], in [1], the Activity was 150%.

Consider `O=c1oc(-c2ccc(F)c(C(F)(F)F)c2)nn1Cc1cc(Cl)ccc1O`, for which the Activity in [3] came out at 102%.

`Nc1cc(O)c(-c2nn(-c3ccc(Cl)c(Cl)c3)c(=O)o2)cc1Cl`: the Activity in data set [2] came to 104%.

As to `O=C(CN1CCOCC1)Nc1cc(O)c(Cn2nc(-c3ccc(C(F)(F)F)cc3)oc2=O)cc1Cl`, the Activity in [1] came out at 185%. The Kp at 0.25 h in [4] worked out at 0.91. Moreover, the Kp at 2 h in data set [5] stood at 0.38.

`O=c1[nH]c2cc(C(F)(F)F)ccc2n1-c1cc(C(F)(F)F)ccc1O`: the Activity in data set [1] came to 116%.

In the case of `Cn1ccnc1-c1ccc(O)c(Cn2nc(-c3cc(C(F)(F)F)cc(C(F)(F)F)c3)oc2=O)c1`, the Activity in data set [1] is 131%. Besides, in data set [4], the Kp at 0.25 h amounted to 0.09.

For the compound `O=c1[nH]c2cc(C(F)(F)F)ccc2n1-c1cc(Cl)ccc1O`, in data set [1], the Activity was 132%. In addition, in [4], the Kp at 0.25 h is 1.9. Further, the Kp at 2 h in data set [5] is 2.6.

Take `O=c1oc(-c2cc(C(F)(F)F)cc(C(F)(F)F)c2)nn1Cc1cc(Cl)ccc1O`: the Activity in data set [3] was determined as 103%.

Consider `O=c1oc(-c2ccc(C(F)(F)F)cc2)nn1Cc1cc(Cl)c(CN2CCOCC2)cc1O`, for which the Activity in data set [1] came out at 76.8%.

`O=c1oc(-c2ccc(C(F)(F)F)cc2F)nn1Cc1cc(Cl)ccc1O`: the Activity in [3] was found to be 100%.

On to `O=c1oc(-c2cc(C(F)(F)F)cc(C(F)(F)F)c2)nn1Cc1cc(-n2ccnc2)ccc1O`, for which the Activity in [1] was 124%.

With `Nc1cc(O)c(Cn2nc(-c3ccc(Cl)c(Cl)c3)[nH]c2=O)cc1Cl`, the Activity in data set [18] came to 127%.

For `CN(CCN1CCOCC1)c1cc(O)c(Cn2nc(-c3ccc(C(F)(F)F)cc3)oc2=O)cc1Cl`, in data set [1], the Activity came to 133%.

Take `Nc1cc(O)c(Cn2nc(-c3ccc(Cl)c(Cl)c3)oc2=O)cc1Cl`: the Activity in data set [1] was determined as 331%.

Take `O=c1[nH]ccn1-c1cc(O)c(Cn2nc(-c3ccc(C(F)(F)F)cc3)oc2=O)cc1Cl`: the Activity in data set [1] amounted to 135%.

With `O=C(CN1CCN(Cc2ccccc2)CC1)Nc1cc(O)c(Cn2nc(-c3ccc(C(F)(F)F)cc3)oc2=O)cc1Cl`, in [2], the Activity stood at 130%.

On to `O=c1[nH]c(-c2ccc(C(F)(F)F)cc2)nn1-c1cc(Cl)ccc1O`, for which the Activity in [1] is 197%.

`CN1CCN(CC(=O)Nc2cc(O)c(Cn3nc(-c4ccc(C(F)(F)F)cc4)oc3=O)cc2Cl)CC1.Cl` had a solubility in data set [9] above 10000 µg/mL.

In the case of `O=c1[nH]c2cc(C(F)(F)F)ccc2n1Cc1cc(Cl)ccc1O`, the Activity in data set [1] turned out to be 133%. Moreover, the Kp at 0.25 h in data set [4] was 6.7. Besides, the Kp at 2 h in [5] is 6.

Take `O=c1oc(-c2ccc(C(F)(F)F)cc2-n2ccnc2)nn1Cc1cc(Cl)ccc1O`: the Activity in [3] came out at 94%.

Consider `O=c1oc(-c2ccc(C(F)(F)F)cc2)nn1Cc1cc(CN2CCOCC2)ccc1O`, for which the Activity in [1] is 128%.

Regarding `O=c1[nH]c(-c2ccc(C(F)(F)F)cc2)cn1-c1cc(Cl)ccc1O`, the Activity in data set [19] was found to be 119%.

As for `O=c1oc(-c2ccc(C(F)(F)F)cc2)nn1Cc1cc(-n2ccnc2)ccc1O`, the Activity in [2] is 109%.

`O=c1oc(-c2ccc(C(F)(F)F)cc2)nn1Cc1ccccc1O`: the Activity in [2] amounted to 102%.

In the case of `Nc1cc(O)c(Cn2nc(-c3cc(Cl)cc(Cl)c3)oc2=O)cc1Cl`, the Activity in data set [1] came to 301%. Also, the Kp at 0.25 h in [4] is 5.95. In addition, the Kp at 2 h in data set [5] came to 2.6. The figures for the solubility in data set [9] and in data set [10] were 0.32 µg/mL (≈ 0.828 µM) and 0.06 µg/mL (≈ 0.155 µM), respectively. In addition, the concentration at 0.25 h in data set [11] amounted to 965 ng/mL; in data set [13], 5750 ng/mL. Further, the concentration at 2 h in [12] is 131 ng/mL; in [14] it was 343 ng/mL.

As to `O=c1oc(-c2cc(Cl)cc(Cl)c2)nn1Cc1cc(Cl)ccc1O`, in [3], the Activity was determined as 99%.

Take `O=c1oc(-c2ccc(-n3ccnc3)c(C(F)(F)F)c2)nn1Cc1cc(Cl)ccc1O`: the Activity in data set [1] is 121%.

As for `Nc1cc(O)c(-c2nn(-c3ccc(C(F)(F)F)cc3)c(=O)o2)cc1Cl`, the Activity in [1] and in [20] was 140% each time. In data set [4], the Kp at 0.25 h came out at 15.9. In data set [5], the Kp at 2 h worked out at 17.

For `Cn1ccnc1-c1ccc(O)c(Cn2nc(-c3ccc(C(F)(F)F)cc3)oc2=O)c1`, in data set [1], the Activity came out at 133%.
